These results are taken from ChEMBL document CHEMBL4680297, “Design, synthesis, and evaluation of substrate - analogue inhibitors of Trypanosoma cruzi ribose 5-phosphate isomerase type B” (Bioorg Med Chem Lett, 2021).

The term Ki denotes the dissociation constant of the complex between target and ligand, obtained from inhibition or displacement. Usually IC50 stands for the concentration that inhibits the measured activity by half.

Data set [1] has as its system Trypanosoma cruzi. In words: Inhibition of Trypanosoma cruzi RPE1 assessed as residual activity at 0.2 mM relative to control. In short, it runs like this: (§1)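 TcRPE-1 (first enzyme of the coupled RPI assay) activity measured with compound at 0.2, 0.5, 1.0 or 2.0 mM, as % of uninhibited activity. Mean of three independent determinations ± SEM.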
Data set [2] deals with Trypanosoma cruzi. In words: Inhibition of Trypanosoma cruzi RPE1 assessed as residual activity at 2 mM relative to control. In short, it runs like this: as §1
The subject of data set [3] is Trypanosoma cruzi. In words: Trypanocidal activity against Trypanosoma cruzi trypomastigotes expressing beta galactosidase infected in NIH/3T3 cells assessed as parasite growth inhibition at up to 50 uM by reporter assay. The following applies: dose microM <=50. On the technique in general: In a reporter assay the amount or activity of a reporter protein is the signal.

The test system of data set [4] is Trypanosoma cruzi. In words: Inhibition of Trypanosoma cruzi RPE1 assessed as residual activity at 1 mM relative to control. In short, it runs like this: as §1
Data set [5] has as its system Trypanosoma cruzi. In words: Inhibition of Trypanosoma cruzi Ribose 5-phosphate isomerase type B assessed as residual activity at 0.5 mM using ribose 5-phosphate as substrate relative to control. The method, boiled down:
(§2)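 TcRPI-B activity on R5P, measured by coupled enzyme assay (TcRPE-1 first coupling enzyme), with compound at 0.2, 0.5, 1.0 or 2.0 mM, as % of control activity. Mean of three independent determinations ± SEM.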

The test system of a further data set is NIH3T3. In words: Cytotoxicity against mouse NIH/3T3 cells. In kind it is cell-based.
The test system of data set [6] is Trypanosoma cruzi. In words: Inhibition of Trypanosoma cruzi RPE1 assessed as residual activity at 0.5 mM relative to control. The method, boiled down: as §1
Data set [7] is described as follows: Inhibition of Trypanosoma cruzi Ribose 5-phosphate isomerase type B expressed in Escherichia coli BL21 codon plus (DE3) using ribose 5-phosphate as substrate.
For data set [8], the system named is Trypanosoma cruzi. In words: Inhibition of Trypanosoma cruzi Ribose 5-phosphate isomerase type B assessed as residual activity at 2 mM using ribose 5-phosphate as substrate relative to control. The method, boiled down:
as §2

Data set [9] relates to Trypanosoma cruzi. In words: Inhibition of Trypanosoma cruzi Ribose 5-phosphate isomerase type B assessed as residual activity at 0.2 mM using ribose 5-phosphate as substrate relative to control. The method, boiled down: as §2
Data set [10] deals with Trypanosoma cruzi. In words: Binding affinity to Trypanosoma cruzi Ribose 5-phosphate isomerase type B assessed as covalent bond formation between compound and protein Cys69 residue by trypsin digestion based LC-MS/MS analysis. In short, it runs like this: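 TcRPI-B incubated intact with inhibitor for 30 min, then digested with trypsin to map cysteine modification.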

For data set [11], the system named is Trypanosoma cruzi. In words: Trypanocidal activity against Trypanosoma cruzi trypomastigotes expressing beta galactosidase infected in NIH/3T3 cells assessed as parasite growth inhibition by reporter assay. The following applies: NIH3T3. The data set is classed as functional, organism-based. In short, it runs like this: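 Tulahuen strain expressing β-galactosidase. Trypomastigotes added to NIH-3T3 fibroblasts together with compound, up to 50 μM, covering infection and intracellular amastigote growth. β-Galactosidase activity taken as parasite viability. IC50 from dose-response fits, in triplicate. Amphotericin B positive control.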

Data set [12] deals with Trypanosoma cruzi. In words: Inhibition of Trypanosoma cruzi Ribose 5-phosphate isomerase type B assessed as residual activity at 1 mM using ribose 5-phosphate as substrate relative to control. The method, boiled down: as §2
A short description of data set [13]: Competitive inhibition of Trypanosoma cruzi Ribose 5-phosphate isomerase type B using varying levels of ribose 5-phosphate as substrate by Dixon plot analysis. In short, it runs like this:
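Coupled assay with TcRPE-1 as first coupling enzyme. Inhibitor at 0, 10, 20, 40, 60 and 80 μM, R5P at 0.4, 0.8 and 2 mM. Ki taken from the x-axis intersection of Dixon plots (1/V vs [inhibitor]). Inhibition type assigned from parallel [R5P]/V vs [inhibitor] lines (Cornish-Bowden). Mean of four independent experiments.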

Data set [14] is described as follows: Competitive inhibition of recombinant poly-His-tagged Trypanosoma cruzi Ribose 5-phosphate isomerase type B expressed in Escherichia coli BL21 codon plus (DE3) using ribose 5-phosphate as substrate. The method, boiled down:
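Coupled spectrophotometric RPI assay, with T. cruzi ribulose 5-phosphate epimerase (TcRPE-1) as the first coupling enzyme. Inhibitor was tested at 0, 10, 20, 40, 60 and 80 μM, each at R5P 0.4, 0.8 and 2 mM. Ki came from Dixon plots (1/V vs [inhibitor]), as the X-axis intersection of the three lines. Inhibition type was assigned from [R5P]/V vs [inhibitor] plots (Cornish-Bowden). Mean of four independent experiments.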

The source made the active and inactive calls. The rule behind the calls is not given here.

Regarding `O=C(CF)NCCOP(=O)(O)O`, the Activity in the data set with Trypanosoma cruzi [1] is 111%; in the data set on Trypanosoma cruzi [2], 83.5%; in the data set with Trypanosoma cruzi [4], 93.2%; with Trypanosoma cruzi [5], 2040%; in the data set with NIH3T3, “Non-Toxic”; in the data set with Trypanosoma cruzi [6], 103%. In the data set with Trypanosoma cruzi [3], the outcome was inactive.
In the case of `O=C[C@H](O)[C@H](O)[C@H](O)[C@H](O)COP(=O)(O)O`, the Ki in [7] came out at 15000 µM.
Consider `O=C(CI)NCCOP(=O)(O)O`, for which the Activity in the data set on Trypanosoma cruzi [1] was found to be 89.5%; in the data set with Trypanosoma cruzi [8], 0%; with Trypanosoma cruzi [2] it was 57.4%; in the data set on Trypanosoma cruzi [9], 25.2%; in the data set with Trypanosoma cruzi [4], 103%; with Trypanosoma cruzi [5], 7.5%. Besides, the Activity in the data set with Trypanosoma cruzi [12] was 1.2%; in the data set with NIH3T3 it was “Non-Toxic”; in the data set with Trypanosoma cruzi [6], 89.5%. In the data set on Trypanosoma cruzi [10], the result was Active. Moreover, the concentration for half-maximal inhibition (IC50) with Trypanosoma cruzi [11] is 17.4 µM. The inhibition constant Ki in data set [13] was determined as 5.5 µM.
For the compound `O=C(Cc1ccccc1)NCCOP(=O)(O)O`, the Activity in the data set on Trypanosoma cruzi [1] came out at 100%; with Trypanosoma cruzi [8], 89.2%; in the data set with Trypanosoma cruzi [2], 85.9%; with Trypanosoma cruzi [9], 98.1%; with Trypanosoma cruzi [4], 87.4%; in the data set on Trypanosoma cruzi [5], 97.4%. Besides, the Activity in the data set on Trypanosoma cruzi [12] is 95.3%; with NIH3T3 it was “Non-Toxic”; with Trypanosoma cruzi [6], 91.9%. Also, the outcome with Trypanosoma cruzi [3] was inactive.
Regarding `O=C(NO)[C@H](O)[C@H](O)COP(=O)(O)O`, in [14], the inhibitory constant (Ki) was determined as 1200 µM.
`O=C(CBr)NCCOP(=O)(O)O`: the Activity stood at 91.1% in the data set with Trypanosoma cruzi [1]; 18.3% with Trypanosoma cruzi [8]; 65.1% in the data set on Trypanosoma cruzi [2]; 78.5% in the data set on Trypanosoma cruzi [9]; 77.3% with Trypanosoma cruzi [4]; 62.7% in the data set on Trypanosoma cruzi [5]. Besides, the results for the Activity in the data set on Trypanosoma cruzi [12], in the data set on NIH3T3 and in the data set on Trypanosoma cruzi [6] were 41.3%, “Non-Toxic” and 85.8%, respectively. Also, in the data set with Trypanosoma cruzi [3], the result was inactive.
On to `C[C@@H]1[C@H](O)[C@@H](C)/C=C/C=C/C=C/C=C/C=C/C=C/C=C/[C@H](O[C@@H]2O[C@H](C)[C@@H](O)[C@H](N)[C@@H]2O)C[C@@H]2O[C@](O)(C[C@@H](O)C[C@@H](O)[C@H](O)CC[C@@H](O)C[C@@H](O)CC(=O)O[C@H]1C)C[C@H](O)[C@H]2C(=O)O` [AMPHOTERICIN B], for which, in the data set with Trypanosoma cruzi [11], the IC50 is 0.23 µM.
Turning to `O=C(CCl)NCCOP(=O)(O)O`, the Activity with Trypanosoma cruzi [1] turned out to be 100%; in the data set on Trypanosoma cruzi [8], 83.7%; with Trypanosoma cruzi [2], 82.6%; in the data set with Trypanosoma cruzi [9], 107%; with Trypanosoma cruzi [4] it was 95.5%; in the data set with Trypanosoma cruzi [5], 105%. Further, the Activity is 98.5% in the data set on Trypanosoma cruzi [12], “Non-Toxic” in the data set with NIH3T3 and 103% with Trypanosoma cruzi [6].
